Screens deposited in PubChem by several laboratories.
Only some compounds are listed: those with a hit (about 4.1% of all), similar ones and a draw of the others.
KCNQ1 block: inhibitors of human KCNQ1 channel, primary screen, cell-based, thallium flux, high-throughput; B-score at 10 µM; AID 2642, 2010; hit rate 1.3% among 310,000; Potassium voltage-gated channel subfamily KQT member 1 (Homo sapiens), P51787; CHO-K1 KCNQ1, FluxOR thallium flux fluorescence; hits give high values;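 active = compounds whose thallium flux B-score, printed positive for inhibition, exceeds three library SD while starting fluorescence stays within three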;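 note: channel opened by potassium depolarization with thallium stimulus after 20 min compound exposure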
KCNK9 inh: KCNK9 potassium channel inhibitors, primary screen, HEK293 cells, thallium flux | Potassium channel subfamily K member 9 (Homo sapiens), Q9NPC2 | FluxOR thallium flux fluorescence; hits give low values | B-score at 10 µM | hit rate 1.2% among 310,000 | AID 488922, 2010;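 active = ratio B-score over 3 SD below the library mean, with starting fluorescence within 5 SD of its mean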;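 note: negative B-score means less thallium flux so channel inhibition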
Target sequence (Q9NPC2 whole entry, looked up): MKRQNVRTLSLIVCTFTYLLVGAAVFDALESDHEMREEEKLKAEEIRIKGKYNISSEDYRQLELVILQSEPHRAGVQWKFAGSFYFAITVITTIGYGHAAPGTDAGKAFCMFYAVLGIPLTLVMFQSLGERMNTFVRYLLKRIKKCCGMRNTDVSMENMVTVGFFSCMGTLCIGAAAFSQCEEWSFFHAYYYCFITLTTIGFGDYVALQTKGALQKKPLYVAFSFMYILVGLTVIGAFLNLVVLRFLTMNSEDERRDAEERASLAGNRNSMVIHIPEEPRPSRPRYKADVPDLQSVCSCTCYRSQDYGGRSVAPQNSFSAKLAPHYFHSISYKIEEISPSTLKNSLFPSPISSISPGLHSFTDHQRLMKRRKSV
hERG protect: hERG rescue from dofetilide block, primary screen, cell-based, CHO-hERG, FluxOR thallium flux, dofetilide IC70. hit rate 0.51% among 310,000. activation (rescue from dofetilide block), less the hit threshold, % at 10 µM. Voltage-gated inwardly rectifying potassium channel KCNH2 (Homo sapiens), Q12809. AID 1511, 2009. dofetilide IC70 present;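 active = activation above the mean of controls blocked by dofetilide plus 5 SD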;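 note: thallium influx through hERG after potassium depolarization seen as dye fluorescence rise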
KCNQ1 pot: potentiators or activators of KCNQ1 channel, primary screen, cell-based, thallium flux, high-throughput; B-score at 10 µM; CHO-K1 KCNQ1, thallium flux FluxOR fluorescence; hits give high values; hit rate 0.35% among 310,000; AID 2648, 2010;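 active = fluorescence ratio B-score, a plate-corrected score, at least three library SD, with initial intensity B-score within 5 SD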
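Schedule – 37 °C overnight plating, 90-min dark dye load, 20-min compound pretreatment · System – stable KCNQ1 CHO-K1 line · Probe or stimulus – thallium- and potassium-containing depolarizing buffer · Measured by – kinetic FluxOR fluorescence, 10 s baseline plus 110 s post-stimulus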
Cl transport mod: KCC2 cotransporter modulators, thallium flux, primary screen, cell-based, HEK293 KCC2, FluoZin-2 fluorescence, MLSMR. B-score of Tl+ flux slope (higher = more flux/activation; lower = inhibition) at 10 µM. KCC2 cells, thallium flux FluoZin-2 fluorescence. Solute carrier family 12 member 5 (Homo sapiens), Q9H2X9. hit rate 2.2% among 190,000;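 active = thallium flux slope and its plate-corrected score both differing from the plate sample mean at a set confidence after two filtering rounds, in either direction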;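 note: slope of fluorescence scaled to starting intensity during 10 to 20 s after thallium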
KCNK3 inh: human KCNK3 channel inhibitors, primary screen, CHO cells, FluxOR thallium flux, B-score. Potassium channel subfamily K member 3 (Homo sapiens), O14649. B-score at 10 µM. AID 602410, 2012. FluxOR fluorescence; hits give low values. hit rate 0.84% among 340,000;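 active = B-score under library mean minus 4 SD, starting fluorescence ratio at most library mean plus 5 SD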;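 note: more negative B-score means stronger inhibition of thallium flux through KCNK3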
Target sequence (O14649 whole entry, looked up): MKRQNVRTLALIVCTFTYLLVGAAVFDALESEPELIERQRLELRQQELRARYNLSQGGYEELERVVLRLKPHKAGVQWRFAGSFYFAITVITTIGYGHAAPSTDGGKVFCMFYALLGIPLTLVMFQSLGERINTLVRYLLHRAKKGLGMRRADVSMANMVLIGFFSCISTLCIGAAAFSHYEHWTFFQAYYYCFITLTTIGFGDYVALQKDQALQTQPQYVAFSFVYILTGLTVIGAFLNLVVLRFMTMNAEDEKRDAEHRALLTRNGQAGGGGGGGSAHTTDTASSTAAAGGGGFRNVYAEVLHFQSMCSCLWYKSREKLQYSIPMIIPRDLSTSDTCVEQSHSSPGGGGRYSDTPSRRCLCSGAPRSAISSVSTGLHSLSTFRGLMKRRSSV
Large screens that a line does not name were inactive.

Cc1ccc(C)c(S(=O)(=O)NC(Cc2c[nH]c3ccccc23)C(=O)O)c1 (stereo not given)	none
COc1ccccc1CN(C)C(=O)c1sccc1-c1ccccc1	none (no result: Cl transport mod)
C#Cc1ccc([C@@H]2C=C(C(=O)NCc3ccccc3)O[C@H](OCCCCO)C2)cc1	none (no result: Cl transport mod)
O=C(NC(=S)N1CCCCC1CO)c1cc(Br)ccc1Cl (stereo not given)	none (no result: KCNQ1 block, KCNK9 inh, hERG protect, KCNQ1 pot, Cl transport mod)
CCOc1ccc2[nH]c(=O)c(CN(CCN3CCCC3)C(=S)Nc3ccccc3OCC)cc2c1	KCNQ1 pot 10
Cc1ccc(S(=O)(=O)Cc2cc(F)c([N+](=O)[O-])cc2[N+](=O)[O-])cc1	KCNK3 inh -10.4 (no result: Cl transport mod)
CCCCc1ccc(/C=C2\C(=O)c3ccccc3C(O)=C2C(=O)OCC)cc1	KCNQ1 pot 9 (no result: Cl transport mod, KCNK3 inh)
C/C=C(/C)C(=O)O[C@@H]1c2c(ccc3ccc(=O)oc23)O[C@@H]1C(C)(C)OC(=O)/C(C)=C\C	KCNK9 inh -7.14
CC(C)(C)[C@H]1C=C(C(=O)Nc2ccccc2)O[C@@H](OCCCCO)C1	none (no result: Cl transport mod)
Cc1ccc(NC(=S)N/N=C/c2c(Cl)cccc2Cl)c(C)c1	hERG protect 7.7, Cl transport mod 53.3
CCCOc1ccccc1C(=O)N(Cc1cccc(Br)c1)C1CCS(=O)(=O)C1 (stereo not given)	none (no result: Cl transport mod)
O=C(Cn1nnc(-c2cccc(C(F)(F)F)c2)n1)N1CCCCCC1	hERG protect 5.1
O=C(c1cc(COc2ccc3ncccc3c2)on1)N1CCC(O)CC1	none
CSc1ccc(N/N=C(/C#N)S(=O)(=O)C(C)(C)C)cc1	Cl transport mod -4.6
CC(=O)N1CCN(C(=O)COC(=O)CNC(=O)c2ccc(C)cc2)CC1	none (no result: KCNQ1 block, KCNK9 inh, hERG protect, KCNQ1 pot, Cl transport mod)
CC(C(=O)NC(N)=O)N1C(=O)NC(c2ccccc2)(c2ccccc2)C1=O (stereo not given)	none (no result: Cl transport mod)
COc1ccc(C(=O)N2CCN(c3cccc(C)c3C)CC2)cc1S(=O)(=O)NC1CC1	none (no result: KCNQ1 block, KCNK9 inh, hERG protect, KCNQ1 pot, Cl transport mod)
COc1ccc(C(=O)COC(=O)c2ccc3c(c2)OCO3)c(OC)c1	none (no result: KCNQ1 block, KCNK9 inh, hERG protect, KCNQ1 pot, Cl transport mod)
CCNC(=S)NNC(=O)c1csc2c1CCC(C)C2 (stereo not given)	none
CCC/C=C(\CCC)C(NC(=O)OCC(C)C)c1ccc(C(=O)OC)cc1 (stereo not given)	KCNQ1 block 9
CCN(C(=O)c1cc2c(=O)[nH]c3ccc(C)cc3c2s1)c1ccccc1F	hERG protect 9.2, KCNQ1 pot 26
CCCN(CC(=O)Nc1ccccc1OC)C(=O)CC1CCCC1	none (no result: KCNQ1 block, KCNK9 inh, hERG protect, KCNQ1 pot, Cl transport mod)
COc1ccc2c(c1)/C(=C\c1cccc(/C=C3/C(=O)Nc4ccc(OC)cc43)n1)C(=O)N2	none (no result: KCNQ1 block, KCNK9 inh, hERG protect, KCNQ1 pot, Cl transport mod)
CC1CN(C(=O)N2c3ccccc3Sc3ccccc32)CC(C)O1 (stereo not given)	none
CCCC(c1nnnn1CCc1ccccc1)N1CCN(C(=O)c2ccco2)CC1 (stereo not given)	none
O=C1CSC(=S)N1/N=C/c1cc(Br)ccc1O	hERG protect 7.1 (no result: Cl transport mod, KCNK3 inh)
FC(F)C(F)(F)C(F)(F)C(F)(F)c1cc(-c2ccccc2)n[nH]1	KCNK9 inh -7.8
O=C(Nc1ccccc1C(=O)O)c1cncc(Br)c1	hERG protect 6.6 (no result: Cl transport mod)
CCC(CC)C(=O)OCC(=O)Nc1cccc(S(=O)(=O)N(C)c2ccccc2)c1	KCNK9 inh -7.2
COc1ccc(Cl)cc1NC(=O)CN(C)C(=O)c1ccc(-n2cncn2)cc1	none (no result: KCNQ1 block, KCNK9 inh, hERG protect, KCNQ1 pot, Cl transport mod)
O=C(Nc1cccc(F)c1)c1cccc2c1C(=O)N(C1CCCCC1)C2	KCNK9 inh -11.3 (no result: Cl transport mod)
OCCN1CCN(c2nc(NCc3ccco3)c3ccccc3n2)CC1	none
O=Cc1c(-c2ccc(Cl)cc2)oc2ccc(O)cc12	none (no result: Cl transport mod)
CC1CC(C)CN(C(=O)c2cccc(S(=O)(=O)Nc3cc(C(F)(F)F)ccc3Cl)c2)C1 (stereo not given)	KCNQ1 block 7
CCO[C@@H]1OC(C(=O)NCc2ccccc2)=C[C@H](c2csc3ccccc23)[C@H]1CCCO	Cl transport mod -2.88
CCOC(=O)C1=C(c2ccccc2)NC(=O)NC1c1ccc(OC)c(OC)c1 (stereo not given)	hERG protect 5.7
Cc1cc(Br)ccc1NC(=O)C1CCN(S(=O)(=O)c2cnc[nH]2)CC1	none (no result: Cl transport mod)
O=C(NC(=S)Nc1cccc(Cl)c1N1CCCC1)c1ccc(-c2cccc([N+](=O)[O-])c2)o1	Cl transport mod 2.97
Cc1cccc(NC(=S)N/N=C/c2cccc(O)c2)c1C	none
Cc1cc(/C=N/n2cnnc2)c(C)n1-c1ccc(Cl)cc1Cl	KCNQ1 pot 10
COc1ccccc1N1C(=O)S/C(=C\c2ccc(C)s2)C1=O	hERG protect 4.8 (no result: Cl transport mod)
CC1(c2nnc(-c3ccc(F)cc3)o2)CC(c2c(Cl)cccc2Cl)=NO1 (stereo not given)	none
CCCOc1ccc(-c2nnn(CC(=O)Nc3cccc(C(=O)OC)c3)n2)cc1	none (no result: Cl transport mod)
CCn1cc(CN2CCC(n3nccc3NC(=O)C3CCCC3)CC2)cn1	none (no result: Cl transport mod)
CCC(C)Sc1cccc(-c2nc3cc(C)ccn3c2NCc2ccccc2)c1 (stereo not given)	KCNQ1 block 8 (no result: Cl transport mod)
CS(=O)(=O)c1nc(-c2ccco2)cc(C(F)(F)F)n1	KCNQ1 block 7 (no result: Cl transport mod, KCNK3 inh)
CCC(c1nnnn1CCc1ccccc1)N(Cc1ccco1)Cc1cc2c(C)ccc(C)c2[nH]c1=O (stereo not given)	KCNK9 inh -7.32
O=C(c1nc2n(n1)C(c1ccc(Cl)cc1)C=C(c1ccccc1)N2)N1CCOCC1 (stereo not given)	KCNK9 inh -6.8
CCN(c1ccccc1)S(=O)(=O)c1ccc(C(=O)Nc2ccc(C)cn2)cc1	none (no result: Cl transport mod)
Cc1cc(O)c(C(C)C)cc1NC(=O)Nc1ccc([N+](=O)[O-])cc1	KCNK3 inh -10.1 (no result: KCNQ1 block, KCNK9 inh, hERG protect, KCNQ1 pot, Cl transport mod)
CC(C)c1ccc(NC(=O)c2cccnc2)cc1	none
CCOc1ccc(C(=O)Nc2ccccc2C(=O)O)cc1	hERG protect 7.5
O=C(c1ccco1)N1CCC(c2nc3c(nnn3Cc3ccc(F)cc3)c(=O)[nH]2)CC1	none (no result: Cl transport mod)
COC(=O)c1ccccc1NC(=S)N(Cc1ccc2c(c1)OCO2)Cc1cc2ccc(C)cc2[nH]c1=O	KCNQ1 block 6
COc1ccc(NC(=O)c2nc3ccccc3s2)cc1	none
COc1cccc(OC)c1C(=O)OCC(=O)N(c1ccccc1)C1CCCCC1	none (no result: KCNQ1 block, KCNK9 inh, hERG protect, KCNQ1 pot, Cl transport mod)
CCc1c(C)nc(N2CCN(c3ccc(Cl)cc3)CC2)[nH]c1=O	none (no result: Cl transport mod)
